From ChEMBL document CHEMBL2157987, “Benzimidazole bearing oxadiazole and triazolo-thiadiazoles nucleus: design and synthesis as anticancer agents” (2012)

Key:
Type in all cases: functional
HL-60(TB) = assay: Cytotoxicity against human HL-60(TB) cells after 48 hrs by SRB assay; conditions: HL-60, 48 h
Summary of the method: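 Human tumour line grown in RPMI 1640 with 5% FBS and 2 mM L-glutamine. Cells were plated and held 24 h at 37 °C/5% CO2 before dosing, and time-zero plates were TCA-fixed. Five 10-fold concentrations (0.01–100 µM) were added from DMSO stock and incubated 48 h. Cells were TCA-fixed, stained with 0.4% SRB and read at 515 nm. Values were calculated from growth curves relative to time-zero and control.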

MOLT-4 = assay: Cytotoxicity against human MOLT4 cells after 48 hrs by SRB assay; conditions: MOLT-4, 48 h
Summary of the method: (§1)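 Five-dose NCI-60 panel screen: cells grown in RPMI 1640 with 5% FBS and 2 mM L-glutamine, preincubated 24 h at 37 °C, 5% CO2. Five 10-fold dilutions, 0.01–100 µM, applied for 48 h. Fixed with cold TCA (10% final), stained with 0.4% SRB, absorbance read at 515 nm. GI50, TGI and LC50 were taken from log concentration versus % growth curves using time-zero plates.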

HOP-62 = assay: Cytotoxicity against human HOP62 cells after 48 hrs by SRB assay; conditions: HOP-62, 48 h; summary of the method: as §1
NCI-H23 = assay: Cytotoxicity against human NCI-H23 cells after 48 hrs by SRB assay; conditions: NCI-H23, 48 h; summary of the method: as §1
COLO 205 = assay: Cytotoxicity against human COLO205 cells after 48 hrs by SRB assay; conditions: COLO 205, 48 h; summary of the method: as §1
HCT-116 = assay: Cytotoxicity against human HCT116 cells after 48 hrs by SRB assay; conditions: HCT-116, 48 h; summary of the method: as §1
HCT-15 = assay: Cytotoxicity against human HCT15 cells after 48 hrs by SRB assay; conditions: HCT-15, 48 h; summary of the method: as §1
KM12 = assay: Cytotoxicity against human KM12 cells after 48 hrs by SRB assay; conditions: KM12, 48 h; summary of the method: as §1
SF-268 = assay: Cytotoxicity against human SF268 cells after 48 hrs by SRB assay; conditions: SF-268, 48 h; summary of the method: as §1
SF-539 = assay: Cytotoxicity against human SF539 cells after 48 hrs by SRB assay; conditions: SF-539, 48 h; summary of the method: as §1
SNB-19 = assay: Cytotoxicity against human SNB19 cells after 48 hrs by SRB assay; conditions: SNB-19, 48 h
Summary of the method: (§2)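 Cells were grown in RPMI 1640 with 5% FBS and 2 mM L-glutamine, then held 24 h at 37 °C and 5% CO2 before dosing. TCA-fixed time-zero plates were kept. Compound was dissolved in DMSO and given at five 10-fold dilutions for 48 h. Cells were fixed with cold TCA (10% final), stained with 0.4% SRB and read at 515 nm. GI50, TGI and LC50 came from Ti/Tz/control growth formulas.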

SNB-75 = assay: Cytotoxicity against human SNB75 cells after 48 hrs by SRB assay; conditions: SNB-75, 48 h; summary of the method: as §2
SK-MEL-2 = assay: Cytotoxicity against human SK-MEL-2 cells after 48 hrs by SRB assay; conditions: SK-MEL-2, 48 h; summary of the method: as §1
OVCAR-4 = assay: Cytotoxicity against human OVCAR4 cells after 48 hrs by SRB assay; conditions: OVCAR-4, 48 h; summary of the method: as §1
OVCAR-8 = assay: Cytotoxicity against human OVCAR8 cells after 48 hrs by SRB assay; conditions: OVCAR-8, 48 h; summary of the method: as §1
NCI/ADR-RES = assay: Cytotoxicity against human NCI/ADR-RES cells after 48 hrs by SRB assay; summary of the method: as §1
786-0 = assay: Cytotoxicity against human 786-0 cells after 48 hrs by SRB assay; conditions: 786-0, 48 h; summary of the method: as §1
A498 = assay: Cytotoxicity against human A498 cells after 48 hrs by SRB assay; conditions: A498, 48 h; summary of the method: as §1
ACHN = assay: Cytotoxicity against human ACHN cells after 48 hrs by SRB assay; summary of the method: as §1
CAKI-1 = assay: Cytotoxicity against human Caki1 cells after 48 hrs by SRB assay; conditions: CAKI-1, 48 h; summary of the method: as §1
[1] = read-out: LC50 (the source's name)
[2] = read-out: pLC50 (the source's name) (converted)

Q: How did the GI50 (HL-60(TB)) turn out when Nc1cc(Br)c(-c2nnc(CCC(=O)c3nc4ccccc4[nH]3)o2)c(Br)c1 was run?
A: 3.47 µM

Q: And the CC50 (HL-60(TB); [1])?
A: > 100 µM

Q: What about the TGI (HL-60(TB); read-out: TGI) of the same compound?
A: > 100 µM

Q: What about the CC50 (HL-60(TB); [2]) of the same compound?
A: > 100 µM

Q: What about the TGI (HL-60(TB); read-out: pTGI) of the same compound?
A: > 100 µM

Q: What about the GI50 (MOLT-4) of the same compound?
A: 4.9 µM

Q: What about the CC50 (MOLT-4; [1]) of the same compound?
A: > 100 µM

Q: And the TGI (MOLT-4; read-out: TGI)?
A: > 100 µM

Q: And the CC50 (MOLT-4; [2])?
A: > 100 µM

Q: What about the TGI (MOLT-4; read-out: pTGI) of the same compound?
A: > 100 µM

Q: And the GI50 (HOP-62)?
A: 23.4 µM

Q: And the CC50 (HOP-62; [1])?
A: > 100 µM

Q: And the TGI (HOP-62; read-out: TGI)?
A: > 100 µM

Q: What about the CC50 (HOP-62; [2]) of the same compound?
A: > 100 µM

Q: And the TGI (HOP-62; read-out: pTGI)?
A: > 100 µM

Q: What about the GI50 (NCI-H23) of the same compound?
A: 3.24 µM

Q: And the CC50 (NCI-H23; [1])?
A: > 100 µM

Q: What about the TGI (NCI-H23; read-out: TGI) of the same compound?
A: 36.4 µM

Q: What about the CC50 (NCI-H23; [2]) of the same compound?
A: > 100 µM

Q: And the TGI (NCI-H23; read-out: pTGI (converted))?
A: 36.3 µM

Q: And the GI50 (COLO 205)?
A: 11.7 µM

Q: What about the CC50 (COLO 205; [1]) of the same compound?
A: 80.1 µM

Q: And the TGI (COLO 205; read-out: TGI)?
A: 30.8 µM

Q: And the CC50 (COLO 205; [2])?
A: 79.4 µM

Q: And the TGI (COLO 205; read-out: pTGI (converted))?
A: 30.9 µM

Q: What about the GI50 (HCT-116) of the same compound?
A: 8.32 µM

Q: What about the CC50 (HCT-116; [1]) of the same compound?
A: > 100 µM

Q: What about the TGI (HCT-116; read-out: TGI) of the same compound?
A: > 100 µM

Q: What about the CC50 (HCT-116; [2]) of the same compound?
A: > 100 µM

Q: And the TGI (HCT-116; read-out: pTGI)?
A: > 100 µM

Q: What about the GI50 (HCT-15) of the same compound?
A: > 100 µM

Q: And the CC50 (HCT-15; [1])?
A: > 100 µM

Q: What about the TGI (HCT-15; read-out: TGI) of the same compound?
A: > 100 µM

Q: What about the CC50 (HCT-15; [2]) of the same compound?
A: > 100 µM

Q: What about the TGI (HCT-15; read-out: pTGI) of the same compound?
A: > 100 µM

Q: What about the GI50 (KM12) of the same compound?
A: 3.72 µM

Q: And the CC50 (KM12; [1])?
A: > 100 µM

Q: What about the TGI (KM12; read-out: TGI) of the same compound?
A: 18 µM

Q: What about the CC50 (KM12; [2]) of the same compound?
A: > 100 µM

Q: What about the TGI (KM12; read-out: pTGI (converted)) of the same compound?
A: 18.2 µM

Q: And the GI50 (SF-268)?
A: 5.13 µM

Q: What about the CC50 (SF-268; [1]) of the same compound?
A: > 100 µM

Q: What about the TGI (SF-268; read-out: TGI) of the same compound?
A: 81.6 µM

Q: And the CC50 (SF-268; [2])?
A: > 100 µM

Q: What about the TGI (SF-268; read-out: pTGI (converted)) of the same compound?
A: 81.3 µM

Q: What about the GI50 (SF-539) of the same compound?
A: 17.4 µM

Q: And the CC50 (SF-539; [1])?
A: > 100 µM

Q: And the TGI (SF-539; read-out: TGI)?
A: 60.8 µM

Q: What about the CC50 (SF-539; [2]) of the same compound?
A: > 100 µM

Q: What about the TGI (SF-539; read-out: pTGI (converted)) of the same compound?
A: 60.3 µM

Q: And the GI50 (SNB-19)?
A: 20 µM

Q: What about the CC50 (SNB-19; [1]) of the same compound?
A: > 100 µM

Q: What about the TGI (SNB-19; read-out: TGI) of the same compound?
A: > 100 µM

Q: And the CC50 (SNB-19; [2])?
A: > 100 µM

Q: And the TGI (SNB-19; read-out: pTGI)?
A: > 100 µM

Q: And the GI50 (SNB-75)?
A: 2.95 µM

Q: What about the CC50 (SNB-75; [1]) of the same compound?
A: > 100 µM

Q: What about the TGI (SNB-75; read-out: TGI) of the same compound?
A: 20.5 µM

Q: What about the CC50 (SNB-75; [2]) of the same compound?
A: > 100 µM

Q: And the TGI (SNB-75; read-out: pTGI (converted))?
A: 20.4 µM

Q: What about the GI50 (SK-MEL-2) of the same compound?
A: 4.27 µM

Q: What about the CC50 (SK-MEL-2; [1]) of the same compound?
A: > 100 µM

Q: And the TGI (SK-MEL-2; read-out: TGI)?
A: > 100 µM

Q: And the CC50 (SK-MEL-2; [2])?
A: > 100 µM

Q: And the TGI (SK-MEL-2; read-out: pTGI)?
A: > 100 µM

Q: What about the GI50 (OVCAR-4) of the same compound?
A: 5.5 µM

Q: And the LC50 (OVCAR-4; read-out: LC50)?
A: > 100 µM

Q: What about the TGI (OVCAR-4; read-out: TGI) of the same compound?
A: 78.2 µM

Q: And the LC50 (OVCAR-4; read-out: pLC50 (converted))?
A: > 100 µM

Q: And the TGI (OVCAR-4; read-out: pTGI (converted))?
A: 77.6 µM

Q: What about the GI50 (OVCAR-8) of the same compound?
A: 21.4 µM

Q: And the CC50 (OVCAR-8; [1])?
A: > 100 µM

Q: What about the TGI (OVCAR-8; read-out: TGI) of the same compound?
A: > 100 µM

Q: And the CC50 (OVCAR-8; [2])?
A: > 100 µM

Q: And the TGI (OVCAR-8; read-out: pTGI)?
A: > 100 µM

Q: What about the GI50 (NCI/ADR-RES) of the same compound?
A: 22.4 µM

Q: And the CC50 (NCI/ADR-RES; [1])?
A: > 100 µM

Q: What about the TGI (NCI/ADR-RES; read-out: TGI) of the same compound?
A: > 100 µM

Q: And the CC50 (NCI/ADR-RES; [2])?
A: > 100 µM

Q: What about the TGI (NCI/ADR-RES; read-out: pTGI) of the same compound?
A: > 100 µM

Q: What about the GI50 (786-0) of the same compound?
A: 20.9 µM

Q: And the LC50 (786-0; read-out: LC50)?
A: > 100 µM

Q: And the TGI (786-0; read-out: TGI)?
A: 61.7 µM

Q: What about the LC50 (786-0; read-out: pLC50 (converted)) of the same compound?
A: > 100 µM

Q: What about the TGI (786-0; read-out: pTGI (converted)) of the same compound?
A: 61.7 µM

Q: What about the GI50 (A498) of the same compound?
A: 0.661 µM

Q: And the CC50 (A498; [1])?
A: > 100 µM

Q: And the TGI (A498; read-out: TGI)?
A: 10.5 µM

Q: What about the CC50 (A498; [2]) of the same compound?
A: > 100 µM

Q: What about the TGI (A498; read-out: pTGI (converted)) of the same compound?
A: 10.5 µM

Q: And the GI50 (ACHN)?
A: 47.9 µM

Q: What about the LC50 (ACHN; read-out: LC50) of the same compound?
A: > 100 µM

Q: And the TGI (ACHN; read-out: TGI)?
A: > 100 µM

Q: What about the LC50 (ACHN; read-out: pLC50 (converted)) of the same compound?
A: > 100 µM

Q: And the TGI (ACHN; read-out: pTGI)?
A: > 100 µM

Q: What about the GI50 (CAKI-1) of the same compound?
A: 20 µM

Q: What about the LC50 (CAKI-1; read-out: LC50) of the same compound?
A: > 100 µM

Q: And the TGI (CAKI-1; read-out: TGI)?
A: > 100 µM

Q: What about the LC50 (CAKI-1; read-out: pLC50 (converted)) of the same compound?
A: > 100 µM

Q: And the TGI (CAKI-1; read-out: pTGI)?
A: > 100 µM
